# Compounds with a hit are over-represented: about 1.8% of the library has one in this group of screens.
# NPY Y1 blocker: NPY-Y1 receptor antagonists, primary screen, cell-based; Neuropeptide Y receptor type 1 (Homo sapiens), P25929; HEK293-CNG Y1 cells, membrane potential fluorescence; NPY at EC95, then isoproterenol; inhibition, % at 3.6 µM; 1% of 200,000 active;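 active means inhibition above the campaign mean inhibition of all tested compounds plus 3 SD, cut at about 20% in these data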;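 further: 0% = DMSO wells given NPY plus isoproterenol and 100% = isoproterenol alone without NPY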
# Target sequence (P25929 whole entry, looked up): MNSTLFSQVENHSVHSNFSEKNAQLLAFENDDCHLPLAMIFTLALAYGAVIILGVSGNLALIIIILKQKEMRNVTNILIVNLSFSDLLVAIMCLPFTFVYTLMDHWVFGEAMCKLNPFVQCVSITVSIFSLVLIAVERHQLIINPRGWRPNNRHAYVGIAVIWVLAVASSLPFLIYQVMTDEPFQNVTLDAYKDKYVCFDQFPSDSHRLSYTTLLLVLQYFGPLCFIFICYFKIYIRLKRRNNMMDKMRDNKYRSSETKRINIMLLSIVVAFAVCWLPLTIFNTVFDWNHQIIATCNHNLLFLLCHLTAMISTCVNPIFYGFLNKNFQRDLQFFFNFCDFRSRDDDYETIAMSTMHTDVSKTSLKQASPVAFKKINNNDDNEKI
#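 Material: HEK293 cells with Y1 receptor plus CNG channel; times: compound incubation 1 h at room temperature, readout 45 min post-stimulation; signal: fluorescence, membrane potential probe; read-out basis: fluorescence ratio normalized to % inhibition between controls; benchmarks: full-block control isoproterenol-only wells, zero-block control NPY plus isoproterenol wells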
# NPY-Y2 antag: NPY-Y2 receptor antagonists, primary screen, cell-based | Neuropeptide Y receptor type 2 (Homo sapiens), P49146 | AID 793, 2007 | NPY-Y2 expressing cells, antagonist mode | inhibition, % at 2.7 µM | 0.99% of 140,000 active; in the data active means inhibition above about 17%;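 further: 0% = vehicle with agonist challenge and 100% = reference antagonist with challenge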
# NPY1 pot ag: NPY-Y1 receptor potentiators or agonists, primary screen, cell-based. Neuropeptide Y receptor type 1 (Homo sapiens), P25929. NPY-Y1 expressing cells, potentiator/agonist activation. activation, % at 3.6 µM. 0.37% of 220,000 active. AID 1304, 2008; in the data active means activation above about 33%, passing the limit was not always enough;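 further: cells stimulated with NPY at EC10 then isoproterenol at EC100; 0% = low agonist plus stimulus and 100% = saturating agonist plus stimulus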
# NPY-Y2 PAM-ag: NPY-Y2 potentiators or agonists, primary screen, cell-based; Neuropeptide Y receptor type 2 (Homo sapiens), P49146; activation, % at 3.6 µM; 0.45% of 220,000 active; cells expressing NPY-Y2, potentiator/agonist read-out; in the data active means activation above about 27%;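 further: cells stimulated with NPY near EC25 plus isoproterenol at EC100; 0% = vehicle plus submaximal agonist and 100% = vehicle plus saturating agonist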
# Active calls of the source: *; . = not tested or not shown.
SMILES,NPY Y1 blocker,NPY-Y2 antag,NPY1 pot ag,NPY-Y2 PAM-ag
COc1ccc(/C(O)=C/C(=O)C(=O)NNC(=O)C(O)(c2ccccc2)c2ccccc2)cc1,-11.9,2.5,110.9*,102.8*
O=C(c1ccc(-c2cc(Cl)ccc2Cl)o1)N1CCOCC1,20.3*,.,-11.5,-8.8
COc1ccc(CCN(C(=S)Nc2ccccc2)C2CC(=O)N(c3ccccc3)C2=O)cc1 (stereo not given),-1.9,-3.6,37.1,37.0*
CS(=O)c1nc(-c2ccc(Br)cc2)cc(-c2ccccc2)c1C#N (stereo not given),-9.2,1.8,101.2*,66.0*
CCN(CC)CC(O)COc1ccccc1C(=O)CCc1ccccc1 (stereo not given),2.5,8.3,51.4*,39.3*
COC(=O)[C@@]1(Cc2ccc(OC)cc2)[C@H]2c3cc(C(=O)N4CCCC4)n(Cc4ccc(C)o4)c3C[C@H]2CN1C(=O)c1ccccc1,31.9*,22.9*,-6.0,3.3
O=C1C=C(NCc2ccc(Cl)cc2Cl)C2(CCCCC2)O1,26.4*,25.9*,-18.7,7.7
c1ccc2c(c1)oc1c(N3CCOCC3)ncnc12,2.6,2.9,-12.3,2.0
CCOC(=O)c1c(N/N=C/c2cccnc2)n[nH]c1C,.,.,7.7,9.8
O=C(COC(=O)c1c(Cl)ccc(Cl)c1Cl)NC(=O)NCc1ccccc1,-0.4,5.3,-1.2,0.3
Cc1ccnc(NC(=O)COc2c(C)cc(C)cc2[N+](=O)[O-])c1,3.3,8.4,-25.3,6.8
N#CCCN1CCCc2cc(N=Nc3ccc(C(F)(F)F)cc3)ccc21,.,.,73.2*,54.0*
CCCCCCCCC[n+]1cccc2c3ccccc3ccc21,55.5*,18.7*,-83.0,-6.8
N=c1c(C(=O)NCc2ccc(F)cc2)cc2c(=O)n3ccccc3nc2n1Cc1ccco1,3.5,16.0,7.7,5.7
CCOCC(=O)Nc1cc(C(=O)Nc2ccc(F)cc2)ccc1Cl,0.2,.,18.5,-0.4
CCOC(=O)C1(P(=O)(c2ccc(Cl)cc2)c2ccc(Cl)cc2)CCC1,27.7*,26.7*,-18.4,-45.1
Oc1ccc(-c2nccc(-c3cccs3)n2)cc1,2.4,0.1,7.0,-11.5
O=C(O)C(Cc1c[nH]c2ccccc12)N1C(=O)c2ccccc2C1=O (stereo not given),.,.,-7.3,0.1
CCOC(=O)c1ccc(NC(=O)CC2S/C(=N/N=C/c3c[nH]c4ccccc34)NC2=O)cc1 (stereo not given),-15.5,-3.4,49.1*,33.5*
CNNC(=S)Nc1cccc(SC)c1,.,.,-2.6,0.7
O=C(COc1ccccc1)Nc1ccccc1N1CCCCC1,10.7,10.8,-61.0,-3.5
Cc1[nH]c2ccc(-c3nnc(SCC(=O)NCc4ccco4)n3Cc3ccccc3)cc2c1C,-4.8,1.9,111.8*,103.7*
CC(Oc1ccc(Cl)cc1)c1ccnn1S(=O)(=O)c1ccc(Cl)cc1 (stereo not given),21.0*,21.9*,-8.7,-20.3
C=CCc1ccccc1OCC(O)CNC (stereo not given),-21.0,0.0,109.7*,101.3*
CC(C)c1ccc(NC(=S)NN2CCOCC2)cc1,0.9,0.6,88.3*,88.6*
SMILES,NPY Y1 blocker,NPY-Y2 antag,NPY1 pot ag,NPY-Y2 PAM-ag
O=c1[nH]c2c(Br)cnc([N+](=O)[O-])c2[nH]1,.,.,-13.3,3.6
Cc1cc(C)c(S(C)(=O)=O)c(Sc2ccc(Cl)cc2)n1,-2.0,1.1,-15.4,-11.3
CCOC(=O)c1c(-c2ccc(C)o2)csc1NC(=O)CN1CCOCC1,4.0,6.0,4.9,-8.5
CC(C)(C)NS(=O)(=O)c1ccc(NS(=O)(=O)c2ccc(F)cc2)cc1,5.0,1.3,-0.9,90.2*
CCCCOC(=O)c1cc(=O)[nH]c2ccccc12,8.8,1.8,-3.6,-20.8
O=C(NCc1ccc(F)cc1)c1ccc(S(=O)(=O)Nc2cccc(C(F)(F)F)c2)cc1,-10.0,-1.4,48.4*,37.1*
C/C(=N\Nc1ccc(F)cc1)c1ccncc1,-7.8,-0.9,12.7,11.0
CCC(C)/C(C)=N/NC(=O)c1cn(-c2ccccc2)nc1-c1ccccc1 (stereo not given),8.6,2.0,-12.0,-21.3
COC(=O)CNC(c1ccccc1)c1cc(Br)ccc1NC(C)=O (stereo not given),20.1*,.,-15.2,-7.6
